In ChEMBL document CHEMBL4725434, “Discovery of Selective, Covalent FGFR4 Inhibitors with Antitumor Activity in Models of Hepatocellular Carcinoma” (ACS Med Chem Lett, 2020):
The source made the active and inactive calls. No cut-off for these calls is given here.

How the values were obtained:
[1] = Cmax in rat at 10 mg/kg, po; format: ADME, organism-based; parameters: route oral, dose 10 mg/kg; settings: in vivo
Hep 3B2 = experiment: Antitumor activity against human Hep3B cells xenografted in SCID mouse orthotopic model assessed as inhibition of tumor regression at 100 mg/kg, po bid measured after 28 days relative to control; settings: time 28.0 day
[2] = Cmax in mouse at 10 mg/kg, po; format: ADME, organism-based; parameters: route oral, dose 10 mg/kg; settings: in vivo
FGFR4 (Homo sapiens) = experiment: In vivo receptor occupancy at FGFR4 in human Huh7 cells xenografted SCID mouse orthotopic model at 100 mg/kg, po qd after 10 hrs relative to control
[3] = Half life in rat at 10 mg/kg, po; format: ADME, organism-based; settings: in vivo
[4] = AUC in mouse at 10 mg/kg, po; format: ADME, organism-based; parameters: dose 10 mg/kg; settings: in vivo
[5] = AUC in cynomolgus monkey at 10 mg/kg, po; format: ADME, organism-based, Macaca fascicularis; parameters: dose 10 mg/kg; settings: in vivo
[6] = Volume of distribution at steady state in cynomolgus monkey at 3 mg/kg, iv; format: ADME, organism-based, Macaca fascicularis; settings: in vivo, read-out: Vdss
[7] = Clearance in mouse at 3 mg/kg, iv; format: ADME, organism-based; settings: in vivo
[8] = AUC in cynomolgus monkey at 3 mg/kg, iv; format: ADME, organism-based, Macaca fascicularis; parameters: dose 3 mg/kg; settings: in vivo
[9] = Half life in cynomolgus monkey at 3 mg/kg, iv; format: ADME, organism-based, Macaca fascicularis; settings: in vivo
[10] = Half life in rat at 3 mg/kg, iv; format: ADME, organism-based; settings: in vivo
[11] = Half life in mouse at 10 mg/kg, po; format: ADME, organism-based; settings: in vivo
Huh-7 [12] = experiment: Antitumor activity against human Huh7 cells xenografted in po dosed SCID mouse sorafenib-resistance established model assessed as tumor regression at 100 mg/kg, po bid for 11 days relative to untreated control; settings: time 11.0 day
[13] = AUC in mouse at 3 mg/kg, iv; format: ADME, organism-based; parameters: dose 3 mg/kg; settings: in vivo
[14] = AUC in rat at 3 mg/kg, iv; format: ADME, organism-based; parameters: dose 3 mg/kg; settings: in vivo
[15] = Half life in cynomolgus monkey at 10 mg/kg, po; format: ADME, organism-based, Macaca fascicularis; settings: in vivo
Huh-7 [16] = experiment: Antitumor activity against human Huh7 cells xenografted in po dosed SCID mouse sorafenib-resistance established model assessed as tumor regression measured after 11 days relative to untreated control; format: functional, organism-based; settings: time 11.0 day
How it was run: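 Huh7 tumors grown subcutaneously in SCID mice were made sorafenib-resistant by oral sorafenib at 100 mg/kg daily for […]. Oral dosing was then given at 10, 30 or 100 mg/kg BID for 11 days. Sorafenib 100 mg/kg once daily was the comparator arm. Read-out was tumor growth as %ΔT/ΔC.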

Huh-7 [17] = experiment: Antitumor activity against human Huh7 cells xenografted in po dosed SCID mouse sorafenib-resistance established model assessed as tumor regression at 30 mg/kg, po bid for 11 days relative to untreated control; settings: time 11.0 day
[18] = Volume of distribution at steady state in mouse at 3 mg/kg, iv; format: ADME, organism-based; settings: in vivo, read-out: Vdss
[19] = Oral bioavailability in cynomolgus monkey at 10 mg/kg; format: ADME, organism-based, Macaca fascicularis; settings: in vivo
[20] = Clearance in rat at 3 mg/kg, iv; format: ADME, organism-based; settings: in vivo
[21] = Clearance in cynomolgus monkey at 3 mg/kg, iv; format: ADME, organism-based, Macaca fascicularis; settings: in vivo
[22] = Oral bioavailability in mouse at 10 mg/kg; format: ADME, organism-based; settings: in vivo
[23] = Half life in mouse at 3 mg/kg, iv; format: ADME, organism-based; settings: in vivo
[24] = AUC in rat at 10 mg/kg, po; format: ADME, organism-based; parameters: dose 10 mg/kg; settings: in vivo
[25] = Oral bioavailability in rat 10 mg/kg; format: ADME, organism-based; settings: in vivo
[26] = Volume of distribution at steady state in rat 3 mg/kg, iv; format: ADME, organism-based; settings: in vivo, read-out: Vdss

Cmax [1]: 588 ng/mL
Cmax [2]: 423 ng/mL
half-life [3]: 192 min
AUC [4]: 2960 ng·h/mL
AUC [5]: 5660 ng·h/mL
Vd [6]: 1.1 L/kg
clearance [7]: 17.2 mL/min/kg
AUC [8]: 6420 ng·h/mL
t1/2 [9]: 4.8 h
t1/2 [10]: 2.1 h
half-life [11]: 108 min
AUC [13]: 2910 ng·h/mL
AUC [14]: 5610 ng·h/mL
half-life [15]: 120 min
Vd [18]: 0.63 L/kg
bioavailability [19]: 27%
clearance [20]: 9 mL/min/kg
clearance [21]: 8.4 mL/min/kg
bioavailability [22]: 20%
t1/2 [23]: 2.1 h
AUC [24]: 2230 ng·h/mL
bioavailability [25]: 12%
Vd [26]: 0.3 L/kg
SMILES: C=CC(=O)N[C@H]1COC[C@H]1Nc1ncc2cc(-c3c(Cl)c(OC)cc(OC)c3Cl)c(=O)n(C)c2n1
Activity (Hep 3B2): Active
Activity (FGFR4 (Homo sapiens)): >80%
Activity (Huh-7 [12]): Active
Activity (Huh-7 [16]): inactive
Activity (Huh-7 [17]): Active
